The source of these data is ChEMBL document CHEMBL1125746, “Novel heteroarotinoids: synthesis and biological activity” (1991).

Test [1] addresses T1, Ornithine decarboxylase (Mus musculus) (UniProt P00860).
T1 sequence (whole entry): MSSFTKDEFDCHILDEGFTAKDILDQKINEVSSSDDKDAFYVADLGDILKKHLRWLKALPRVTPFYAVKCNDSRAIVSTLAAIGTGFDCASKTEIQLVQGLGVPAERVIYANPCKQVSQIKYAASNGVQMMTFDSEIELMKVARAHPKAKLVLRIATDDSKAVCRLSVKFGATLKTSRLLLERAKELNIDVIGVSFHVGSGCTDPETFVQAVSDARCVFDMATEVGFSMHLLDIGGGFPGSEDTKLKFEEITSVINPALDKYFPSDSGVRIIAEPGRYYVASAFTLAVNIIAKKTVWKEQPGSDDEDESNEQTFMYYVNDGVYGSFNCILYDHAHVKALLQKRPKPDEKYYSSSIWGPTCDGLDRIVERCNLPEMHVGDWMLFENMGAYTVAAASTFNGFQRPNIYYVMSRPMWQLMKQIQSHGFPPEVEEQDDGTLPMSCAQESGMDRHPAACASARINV
Briefly: Compound was evaluated for the ability to inhibit the phorbol ester induced increase of mouse epidermal ornithine decarboxylase (ODC) activity by 50% when administered topically using ODC assay. The class given is functional. In outline:
(§1)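 Retinoids applied topically to mouse skin at 0.1, 1.0, 5.0, 10 and 50 nmol, 1 h before 10 nmol TPA. Epidermal ODC activity measured 4.5 h after TPA as nmol CO2/30 min per mg protein. ID50 (dose giving 50% inhibition of TPA-induced ODC) read from dose-response curves; three experiments, results normalized.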

Test [2] has as its target T1, Ornithine decarboxylase (Mus musculus). Briefly: Compound was evaluated for the ability to inhibit the phorbol ester induced increase of mouse epidermal ornithine decarboxylase. The class given is functional. In outline: as §1
For test [3] the target is unchanged. The test is described as follows: Compound was evaluated for the percentage inhibition of test retinoid as compared to the control by ODCassay. The settings on record: concentration not given here. The class given is functional. In outline:
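Single topical retinoid dose of 34 nmol given 1 h before 10 nmol TPA on mouse skin. Epidermal ODC assayed 4.5 h after TPA as nmol CO2/30 min per mg protein. Three groups of two mice each. % inhibition = [(ODC with TPA) − (ODC with TPA + retinoid)]/(ODC with TPA) × 100.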

In another test the test system is HL-60. The test is described as follows: Compound was evaluated for the retinoid-induced differentiation of the human myeloid leukemia cell line HL-60 using trans-retinoic acid as the standard. The class given is functional. The settings on record: read-out: ED50 (the source's name).
The target in test [4] is Ornithine decarboxylase (Mus musculus) (UniProt P00860). The test is described as follows: Compound was evaluated for the ability to inhibit the phorbol ester induced increase of mouse epidermal ornithine decarboxylase (ODC) activity by 50% when administered topically using ODC assay.

pEC50: −log10 of the molar value. A value given as a limit tells only on which side of the number the result lay.

In test [1], `COC(=O)c1ccc(/C=C(/c2ccc3c(c2)C(C)(C)CCO3)C(F)(F)F)cc1` registered an ID50 of over 50 nM.

In test [1], `COC(=O)c1ccc(/C=C(/c2ccc3c(c2)C(C)(C)CCS3)C(F)(F)F)cc1` displayed an ID50 of over 50 nM.

The inhibition is the drop in the measured response relative to a control, in per cent. High values mean strong suppression, low ones little suppression. `C/C(=C\c1ccc(C(=O)O)cc1)c1ccc2c(c1)C(C)(C)CS2.CCCCCCCCCCCCCC(=O)OCC1(C)[C@H]2[C@@H]3C=C(CO)C[C@]4(O)C(=O)C(C)=C[C@H]4[C@@]3(O)[C@H](C)[C@@H](O)[C@]21OC(C)=O` (some centres undefined) yielded an ID50 in test [2] of 22 nM. Moreover, the inhibition in test [3] worked out at 91%.

With `CC1(C)CCSc2ccc(/C(=C/c3ccc(C(=O)O)cc3)C(F)(F)F)cc21`, in the test on HL-60, the pEC50 is under 6.00. The compound also registered an ID50 in test [1] of 35 nM.

`C/C(=C\c1ccc(C(=O)O)cc1)c1ccc2c(c1)C(C)(C)CC(C)(C)S2`: in the test with HL-60, the pEC50 was under 6.00. Moreover, the ID50 in test [1] came to 0.31 nM.

Consider `C/C(=C\C=C\[C@H]1C[C@@H]1C(=O)O)c1ccc2c(c1)C(C)(C)CCS2`, for which, in the test with HL-60, the pEC50 was under 6.00. The compound also came in with an ID50 in test [1] of 35 nM.

As to `CCCCCCCCCCCCCC(=O)OCC1(C)[C@H]2[C@@H]3C=C(CO)C[C@]4(O)C(=O)C(C)=C[C@H]4[C@@]3(O)[C@H](C)[C@@H](O)[C@]21OC(C)=O.COC(=O)c1ccc(/C=C(\C)c2ccc3c(c2)C(C)(C)CS3)cc1` (some centres undefined), the ID50 in test [2] was 1.2 nM. The compound also gave an inhibition in test [3] of 94%.

Turning to `CC1=C(/C=C/C(C)=C/C=C/C(C)=C/C(=O)O)C(C)(C)CCC1` [TRETINOIN], in the test on HL-60, the pEC50 is 7.30. The compound also yielded an ID50 in test [1] of 0.12 nM.

The compound `COC(=O)c1ccc(/C=C(/c2ccc3c(c2)C(C)(C)CC(C)(C)S3)C(F)(F)F)cc1` had an ID50 in test [1] of over 50 nM.

`COC(=O)c1ccc(/C=C(\C)c2ccc3c(c2)C(C)(C)CC(C)(C)S3)cc1` registered an ID50 in test [4] of 0.3 nM.

For `CC1(C)CC(C)(C)c2cc(/C(=C/c3ccc(C(=O)O)cc3)C(F)(F)F)ccc2S1`, in test [1], the ID50 was over 50 nM.

Regarding `CC1=C(/C=C/C(C)=C/C=C/C(C)=C\C(=O)O)C(C)(C)CCC1` [ISOTRETINOIN], the pEC50 in the test with HL-60 was 7.00.

In the case of `CC1(C)CCOc2ccc(/C(=C/c3ccc(C(=O)O)cc3)C(F)(F)F)cc21`, the pEC50 in the test on HL-60 is under 6.00. The ID50 in test [1] is over 50 nM.

For `CC(/C=C/C=C(\C)c1ccc2c(c1)C(C)(C)CCS2)=C\C(=O)O`, the pEC50 in the test on HL-60 was 6.30. Besides, in test [1], the ID50 is 3.3 nM.

As for `CC(/C=C/C=C(\C)c1ccc2c(c1)C(C)(C)CC(C)(C)S2)=C\C(=O)O`, in the test with HL-60, the pEC50 is under 6.00. This compound also displayed an ID50 in test [1] of 3.7 nM.
